Only some compounds are listed: those with a hit (about 2.1% of all), similar ones and a draw of the others.
Calpain2 inh = calpain II (pig) inhibition; purified calpain II, fluorogenic peptide substrate, 30 min; AID 1236; inhibition, % at 16 µM; hit rate 0.37% among 220,000;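 active = inhibition above about 50%, limit read from the data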
Wee1 degr inh = inhibitors of human Wee1 degradation; AID 1321; HeLa Luc-Wee1K328M stability, luciferase luminescence; 100% = proteasome inhibitor MG132 effect; reporter increase, % at 5 µM; hit rate 1.2% among 220,000;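 active = activation above the mean of all tested compounds plus 3 SD, set per screening run, cut at about 8.8% in these data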;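 also: cells exposed to compound for 20 h before luminescence read; 0% = DMSO alone and 100% = MG132 at 30 µM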
Target sequence (P30291 whole entry K328M): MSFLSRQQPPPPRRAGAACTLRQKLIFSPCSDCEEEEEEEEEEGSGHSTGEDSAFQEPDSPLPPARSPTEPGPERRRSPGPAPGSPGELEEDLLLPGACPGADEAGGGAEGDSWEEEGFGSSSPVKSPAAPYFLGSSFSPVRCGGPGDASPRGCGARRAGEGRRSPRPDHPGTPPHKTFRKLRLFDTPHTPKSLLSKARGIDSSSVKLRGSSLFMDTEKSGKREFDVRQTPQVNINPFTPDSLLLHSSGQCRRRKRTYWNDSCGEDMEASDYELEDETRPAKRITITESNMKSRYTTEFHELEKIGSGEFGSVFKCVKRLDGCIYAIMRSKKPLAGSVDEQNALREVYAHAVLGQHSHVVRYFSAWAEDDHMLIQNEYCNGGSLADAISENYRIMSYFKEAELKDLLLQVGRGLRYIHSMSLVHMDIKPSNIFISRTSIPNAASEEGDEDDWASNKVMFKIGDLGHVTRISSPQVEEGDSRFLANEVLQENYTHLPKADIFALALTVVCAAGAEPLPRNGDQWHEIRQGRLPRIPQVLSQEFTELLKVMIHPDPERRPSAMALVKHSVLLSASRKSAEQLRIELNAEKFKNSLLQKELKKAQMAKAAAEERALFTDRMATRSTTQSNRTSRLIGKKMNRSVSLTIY
TNF necrop inh = blocks TNF-alpha induced death of Jurkat FADD-/- cells; Jurkat FADD-/- TNF necroptosis rescue, ATP luminescence, 24 h; 0 = TNF only, 100 = no-TNF cells; AID 463075; activation (protection from cell death), % at 10 µM; hit rate 0.068% among 220,000;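 active = activation, meaning protection from cell death, of at least 50% relative to plate controls; inactive = activation below 50%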;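 also: necroptosis triggered by 40 ng/mL TNF-alpha added together with compound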
L929 necroptosis = blocks zVAD induced death of L929 cells; AID 1377; viability rescue, % at 10 µM; L929 zVAD necroptosis rescue, ATP luminescence, 24 h; with zVAD 60 µM; hit rate 0.38% among 220,000;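 active = activation, scaled between plate controls, above about 75%, limit read from the data; inactive = activation under that limit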;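 also: 0% = zVAD with DMSO and 100% = DMSO alone without zVAD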
RBBP9 inhibitor = blocks human serine hydrolase RBBP9 | inhibition, % at 7.94 µM | AID 1515 | hit rate 0.2% among 220,000 | recombinant RBBP9, FP-Rh probe fluorescence polarization | O75884;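 active = inhibition above the campaign mean of all tested compounds plus 3 SD, cut at about 14% in these data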;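 also: plate controls were DMSO wells with RBBP9 for no effect and wells lacking RBBP9 protein for full effect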
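Measured by: FP readout at 525/598 nm; material: recombinant human RBBP9; also added: Serine-hydrolase probe FP-Rh, 375 nM pre-mixing; medium: Tris buffer pH 8.0, NaCl, Pluronic; replication: one well per compound; doses: one concentration, 7.94 µM nominal, 0.794% DMSO; timing: preincubation 30 min plus labeling 45 min at 25 °C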
Pf gamet viab = P. falciparum stage V gametocyte viability inhibition | inhibition, % at 10.9 µM | P. falciparum stage V gametocytes, ATP luminescence, 24 h | hit rate 0.065% among 150,000 | AID 743093;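 active = inhibition above the mean plus 3 SD of compounds within the control limits, set per campaign, cut at about 38% in these data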;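 also: 0% = DMSO wells and 100% = medium only without gametocytes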
* = called active by the depositor; / = not tested or not shown.

SMILES	Calpain2 inh	Wee1 degr inh	TNF necrop inh	L929 necroptosis	RBBP9 inhibitor	Pf gamet viab
Clc1ccc2nc(-c3ccccn3)c(Nc3ccc4c(c3)OCO4)n2c1	56*	-2	-2	/	-9	1
O=C(c1ccc(N2CCCC2=O)cc1)N1CCCCCC1	84*	5	0	2	6	/
Cc1csc(C(C)N(C)C(=O)CCc2nnc(CCc3ccccc3)o2)n1 (stereo not drawn)	-16	-3	1	3	-8	2
O=C(Nc1ccc(N2CCOCC2)nc1)c1ccc(C(F)(F)F)cc1	-4	2	-2	44	0	-7
COc1cc(CNc2nc(C)c([N+](=O)[O-])c(C)c2C#N)cc(OC)c1	66*	3	-3	0	-1	/
COC(=O)C1=COC(C)C2CN3CCc4c([nH]c5cc(OC)c(OC)cc45)C3CC12 (stereo not drawn)	-31	5	1	1	1	/
Fc1ccccc1N1CCN(C(c2cccs2)c2nnnn2CCc2ccccc2)CC1 (stereo not drawn)	55*	2	-3	0	-1	5
CC(C)CNS(=O)(=O)c1ccc(CCC(=O)Nc2cc(Cl)ccc2Oc2ccccc2)cc1	71*	-1	0	-1	-27	-7
CC(C)c1ccc(Nc2nc(NCc3ccco3)nc(N3CCOCC3)n2)cc1	15	1	2	87*	-11	30
C/C(N)=C(/C#N)C(=O)COC(=O)CC12CC3CC(CC(C3)C1)C2	65*	-2	-1	-1	0	-8
CCCOc1ccc(C(=O)NNC(=S)NC(=O)c2cc(-c3ccccc3)nc3ccccc23)cc1	-121	0	0	0	-8	/
O=C(NCCc1nnc2ccc(NCc3ccc(Cl)cc3)nn12)c1ccccc1	57*	0	1	1	-13	29
CCn1c(=O)c2ccccc2n(Cc2cccc(C)c2)c1=O	/	/	/	/	/	9
C/C(=N\OCC(=O)N/N=C/c1ccccc1O)c1cccs1	-99	-3	-5	2	-5	/
CC(=O)Nc1ccc(C(=O)OCC(=O)Nc2ccccc2Sc2ccccc2)cc1	14	1	-2	2	-15	-19
Cc1cccc(C)c1NC(=O)c1cccc(COc2cc(Cl)ccc2Cl)c1	19	9.0*	1	0	-3	3
COc1ccc(S(=O)CC(=O)Nc2ccccc2Cl)cc1 (stereo not drawn)	-25	9.7*	0	0	2	-8
Cc1ccc2c(c1)nnn2C1CCN(S(=O)(=O)c2ccc(C(=O)N3CC(C)CC(C)C3)cc2)CC1 (stereo not drawn)	51*	-3	-5	0	-7	11
COC(=O)c1ccc(/C=N/OCC(=O)NC2CCCCCCC2)cc1	10	0	0	78*	-7	9
CN(C)/C=C(/C(=O)c1ccc(Cl)cc1Cl)S(=O)(=O)c1ccccc1	8	9.6*	-1	1	-2	4
O=C(NCc1ccc(F)cc1)c1cc2n(n1)C(C(F)(F)F)CC(C1CC1)N2 (stereo not drawn)	66*	-1	2	1	-7	/
COCCCNC(=O)CNC(=S)N(Cc1ccc(F)cc1)C1CCCCC1	19	10*	-1	0	5	1
CC(C)OP(=O)(OC(C)C)C(O)c1ccc(N(C)C)cc1 (stereo not drawn)	16	1	1	0	-6	6
COCC(C)NC(C(=O)Nc1ccc(C)c(Cl)c1)c1ccccc1 (stereo not drawn)	8	5	3	0	-6	22
Cc1ccc(Sc2ncnc3onc(C)c23)c(C)c1	-28	9.1*	1	-1	-6	-35
SMILES	Calpain2 inh	Wee1 degr inh	TNF necrop inh	L929 necroptosis	RBBP9 inhibitor	Pf gamet viab
COc1ccc(Nc2cc(C(=O)NCc3ccco3)c3ccccc3n2)cc1	-170	11*	2	1	-2	/
COCCCNS(=O)(=O)c1ccc(S(=O)(=O)N2CCCC2)cc1	-6	-1	0	0	3	/
CCOc1ccc(NC(=S)Nc2cc(C)[nH]n2)cc1	-3	3	0	0	-3	-13
COc1ccccc1C(=O)Nc1ccc(C(=O)O)cc1	17	-1	-1	0	5	-2
CCc1cc2c(=O)n(Cc3ccccc3)c(SC3CCOC3=O)nc2s1 (stereo not drawn)	54*	6	0	-1	-13	-17
Oc1ccc(Cl)cc1C1=NNC(c2cccs2)C1 (stereo not drawn)	-1	-4	-11	0	-6	5
COc1ccc(/C=N/NC(=O)c2ccc(=O)n(C)c2)cc1OC	-12	-1	-2	9	0	-10
CCCCCCSc1nnc(-c2cnn(-c3ccccc3)c2-n2cccc2)n1C	56*	1	-2	-1	-6	/
CCCCCCCCCCCCCCCCn1cc[n+](CC(C)=O)c1	54*	-2	-13	-1	-4	/
Cc1ccc(NC(=O)Cn2cnc3c(cnn3C(C)(C)C)c2=O)cc1	-11	-3	2	84*	1	/
C/C(=N\NC(=O)c1ccccc1C)c1ccc(NC(=O)c2cccs2)cc1	13	-3	-2	14	-13	/
Cc1ccc(N2CCN(CC(O)COc3ccc([N+](=O)[O-])cc3)CC2)cc1 (stereo not drawn)	27	-2	1	0	-4	20
COc1ccc(OCC(=O)Nc2ccccc2Cl)cc1	-21	-1	3	3	-10	-1
Cc1ccc(S(=O)(=O)N2[C@@H](c3cccc(Cl)c3)C(C(=O)O)=CC[C@H]2c2ccc(C(C)C)cc2)cc1	/	/	/	/	/	-13
Cn1nc(-c2ccc(OCC(=O)NCC3CCCO3)cc2)c2ccccc2c1=O (stereo not drawn)	-23	9.6*	-5	0	-6	/
C=C1CCN([C@H](C(=O)NCc2ccc(OC)cc2)C(C)C)S(=O)(=O)c2ccccc21	5	/	1	-1	/	/
O=C(O)c1ccc(NC(=S)NC2CCCCC2)cc1	5	9.6*	2	0	-5	14
Cc1ccc(N(C)C2=NC(=O)CS2)cc1Cl	/	/	/	/	/	2
CC(NC(=S)Nc1ccc([N+](=O)[O-])cc1)c1ccncc1 (stereo not drawn)	-1	1	0	4	0	-18
O=Cc1cn[nH]c1-c1ccccc1	-34	-3	0	7	-5	/
FC(F)(F)c1ccc(NC(=S)NC2CCCCC2)cc1	-6	0	1	3	-6	-20
O=C(NC(=S)Nc1cc(C(F)(F)F)ccc1N1CCOCC1)c1ccco1	22	1	2	-1	-13	8
O=C(CCSc1ccccc1)Nc1nnc(-c2cccs2)o1	9	9.5*	0	0	2	/
O=C1NC(=S)S/C1=C\c1ccc(SCc2ccccc2)o1	39	-2	0	2	0	/
O=C(CCSc1ccccc1)Nc1nnc(-c2ccccc2)o1	17	1	0	2	4	/

Source: PubChem
